Published values gathered from unrelated publications.
Each line is one published result; the experiments were not run side by side.
Target: Serine/threonine-protein kinase VRK2 (VRK2, Homo sapiens, UniProt Q86Y07)

SMILES | read-out | mode | method | cell line | concentration | quantity | result
N#CC1c2c([nH]c3c(Cl)c(Cl)ccc23)C(=O)NC12CCCCC2 (racemic) | thermal stability |  | DSF |  | 10 µM | ΔTm | -0.3 °C
N#Cc1ccc(Nc2ccc3[nH]c(=O)[nH]c3c2)c(Cl)c1 | cell-free assay |  | competition with immobilised ligand |  | 1 µM | remaining binding | 100%
Cn1c2c(Cl)c(Cl)ccc2c2cn[nH]c(=O)c21 | thermal stability |  | DSF |  | 10 µM | ΔTm | 0 °C
Cc1cc(-n2nc(Cc3cc(F)cc(C(F)(F)F)c3)nc2C)ccc1C(N)=O | cell-free assay |  | competition with immobilised ligand |  | 1 µM | remaining binding | 100%
Nc1ncnc2occ(-c3ccc(NC(=O)Nc4cc(C(F)(F)F)ccc4F)cc3)c12 | cell-free assay | inhibitor |  |  | 20 µM | remaining signal | 2.4%
Cc1ccc(Nc2nccc(N(C)c3ccc4c(C)n(C)nc4c3)n2)cc1S(N)(=O)=O | enzyme activity | inhibitor |  |  | 0.3 µM | inhibition | -16%
CCN1CCC2(CC1)NC(=O)c1c(c3ccc(Cl)c(Cl)c3n1C)C2C#N (racemic) | thermal stability |  | DSF |  | 10 µM | ΔTm | 0.1 °C
Cc1cc(NC(=O)c2cccc3cc(-c4cccc5[nH]nc(N)c45)ccc23)ccc1F | enzyme activity | inhibitor |  |  | 0.1 µM | activity vs control | 89%
Cn1c2c(c3ccccc31)C(C#N)C(C)(C)NC2=O (centres unmarked) | thermal stability |  | DSF |  | 10 µM | ΔTm | 0.2 °C
CNC(=O)c1cc(Oc2ccc(NC(=O)Nc3ccc(Cl)c(C(F)(F)F)c3)cc2)ccn1 | enzyme activity | inhibitor |  |  | 0.3 µM | inhibition | -15%
CCCOc1ccc(OC)c(F)c1C(=O)c1ccc(C(=O)N[C@@H]2CNC[C@H]2NC(=O)c2ccc3[nH]ncc3c2)cc1 | enzyme activity | inhibitor |  |  | 10 µM | remaining activity | 129%
CC1(C)NC(=O)c2[nH]c3c(Cl)c(Cl)ccc3c2C1C#N (centres unmarked) | thermal stability |  | DSF |  | 10 µM | ΔTm | -0.1 °C
Cc1ccc(NC(=O)c2ccc(C)c(C(F)(F)F)c2)cc1C#Cc1nn(C2CCC(O)CC2)c2ncnc(N)c12 (centres unmarked) | cell-free assay |  |  |  | 10 µM | remaining signal | 85%
COc1ccc2c(c1)O[C@H](c1ccc(OC)c(OC)c1)C[C@@H]2NC(=O)C1(c2ccc3c(c2)OC(F)(F)O3)CC1 | cell-free assay |  | competition with immobilised ligand |  | 1 µM | remaining binding | 82%
CC(C)(C)c1nc(-c2cccc(NS(=O)(=O)c3c(F)cccc3F)c2F)c(-c2ccnc(N)n2)s1 | enzyme activity | inhibitor | radiometric |  | 1 µM | remaining activity | 103%
C[C@H](c1ccc(F)cc1)N(Cc1cccc(C(=O)O)c1)C(=O)c1cnc2ccccc2c1 | cell-free assay |  | competition with immobilised ligand |  | 1 µM | remaining binding | 100%
Cn1c2c(c3ccc(Cl)c(Cl)c31)C(C#N)C(C)(C)NC2=O (centres unmarked) | thermal stability |  | DSF |  | 10 µM | ΔTm | 0.8 °C
CN(C)CC#Cc1ccc(OCCCc2sc(N3CCc4cccc(C(=O)Nc5nc6ccccc6s5)c4C3)nc2C(=O)O)c(F)c1 | cell-free assay |  | competition with immobilised ligand |  | 1 µM | remaining binding | 100%
Cc1sc(C(=O)NC2COC2)cc1-n1cc(NC(=O)Nc2c(F)cccc2Cl)cn1 | enzyme activity | inhibitor |  |  | 10 µM | remaining activity | 102%
CN(C)C(=O)Cn1cc(-c2nc([C@@](C)(c3ccc(-c4cnc(N)nc4)cc3)C3CC3)no2)cn1 | cell-free assay |  | competition with immobilised ligand |  | 1 µM | remaining binding | 92%
CCN(CC)CCNC(=O)c1c(C)[nH]c(/C=C2\C(=O)Nc3ccc(F)cc32)c1C | enzyme activity | inhibitor |  |  | 0.3 µM | inhibition | -19%
CS(=O)(=O)N1CCCC(NC(=O)[C@H](CCC2CCCCC2)NC(=O)c2ccc(CNC(=O)c3cnc4ccccn34)cc2)C1 (some centres unmarked) | cell-free assay |  | competition with immobilised ligand |  | 0.1 µM | remaining binding | 76%
CCN1CCN(Cc2ccc(NC(=O)c3ccc(C)c(Oc4ccnc5[nH]ccc45)c3)cc2C(F)(F)F)CC1 | target engagement in cells | inhibitor | chemoproteomics | Huh-7 | 1 µM | inhibition | -14.2%
